The record followed here is PMC7089611 (Febs Letters, 2012).

The format of data set [1] is physicochemical. The following applies: CD at 220 nm, protein 7 μM, 50 mM Tris–HCl pH 7.5, 150 mM NaCl, 0.1% β‐mercaptoethanol.
Data set [2] can be described thus: Secondary structural content by CD spectroscopy. The following applies: 25 °C, protein 5 μM, 50 mM Tris–HCl pH 7.5, 150 mM NaCl, 0.1% β‐mercaptoethanol, CDSSTR. Type of data set: physicochemical.
Data set [3] deals with C‐terminal domain of the HCoV‐229E N protein. The data set can be described thus: Sedimentation velocity analytical ultracentrifugation: self-association. It counts as binding. The conditions noted are these: N245–389 in the absence of the C‐terminal tail peptide. In short, it runs like this: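 C-terminal His6-tagged N-protein domain (residues 245–389) was bacterially expressed (1 mM IPTG, 37 °C, 6 h) and purified on Ni–NTA. Runs were at 20 °C and 42,000 rpm, read at 280 nm every 420 s, at 50, 30 and 10 μM protein in 50 mM Tris–HCl pH 7.5, 150 mM NaCl, 0.1% β-mercaptoethanol. Data were fit to a continuous size distribution (0.1–20.0 S).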

B1: N245–382: truncated C‐terminal domain of the HCoV‐229E N protein, extended C‐terminal tail that includes residue 382 (protein)
chain: QKPRWKRQPNDDVTSNVTQCFGPRDLDHNFGSAGVVANGVKAKGYPQFAELVPSTAAMLFDSHIVSKESGNTVVLTFTTRVTVPKDHPHLGKFLEELNAFTREMQQHPLLNPSALEFNPSQTSPATAEPVRDEVSIET
modifications: left off: His6, C-terminal, state not stated
Consider B1, for which the “melting temperature (Tm)” value in data set [1] is “above 70 °C”. Also, in data set [2], the “Disordered (random coil) content” value worked out at 13%, the Helix content is 43%, the Sheet content was 25% and the Turn content was determined as 19%.

B2: N245–370: truncated C‐terminal domain of the HCoV‐229E N protein, extended C‐terminal tail that includes residue 370 (protein)
chain: QKPRWKRQPNDDVTSNVTQCFGPRDLDHNFGSAGVVANGVKAKGYPQFAELVPSTAAMLFDSHIVSKESGNTVVLTFTTRVTVPKDHPHLGKFLEELNAFTREMQQHPLLNPSALEFNPSQTSPAT
modifications: left off: His6, C-terminal, state not stated
B2: the “melting temperature (Tm)” value in data set [1] turned out to be 36.2 °C. Besides, in data set [2], the “Disordered (random coil) content” value stood at 17%, the Helix content is given as 46%, the Sheet content came out at 23% and the Turn content was determined as 14%.

B3: N245–376: truncated C‐terminal domain of the HCoV‐229E N protein, extended C‐terminal tail that includes residue 376 (protein)
chain: QKPRWKRQPNDDVTSNVTQCFGPRDLDHNFGSAGVVANGVKAKGYPQFAELVPSTAAMLFDSHIVSKESGNTVVLTFTTRVTVPKDHPHLGKFLEELNAFTREMQQHPLLNPSALEFNPSQTSPATAEPVRD
modifications: left off: His6, C-terminal, state not stated
Consider B3, for which, in data set [1], the “melting temperature (Tm)” value was found to be 36.7 °C. Further, in data set [2], the “Disordered (random coil) content” value was 15%, the Helix content is listed as 47%, the Sheet content came out at 22% and the Turn content is 16%.

B4: N245–389: truncated C‐terminal domain of the HCoV‐229E N protein, extended C‐terminal tail that includes residue 389 (protein)
chain: QKPRWKRQPNDDVTSNVTQCFGPRDLDHNFGSAGVVANGVKAKGYPQFAELVPSTAAMLFDSHIVSKESGNTVVLTFTTRVTVPKDHPHLGKFLEELNAFTREMQQHPLLNPSALEFNPSQTSPATAEPVRDEVSIETDIIDEVN
modifications: left off: His6, C-terminal, state not stated
As for B4, in data set [1], the “melting temperature (Tm)” value is “above 70 °C”. The S-value of dimer entry in data set [3] (20 °C, dimer) is “approximately 2.85”. The molecule further displayed a S-value of octamer in data set [3] (20 °C, octamer) of about 7.75. This molecule had a S-value of tetramer in data set [3] (20 °C, tetramer) of about 5.30. Moreover, the “molecular mass corresponding to S-value, dimer” value in data set [3] (dimer) is given as 31 kDa. In addition, the “molecular mass corresponding to S-value, octamer” value in data set [3] (octamer) is reported as 131 kDa. For the same molecule, in data set [3] (tetramer), the “molecular mass corresponding to S-value, tetramer” value stood at 69 kDa. For the same molecule, in data set [2], the “Disordered (random coil) content” value is reported as 13%, the Helix content worked out at 45%, the Sheet content came out at 26% and the Turn content came out at 16%.
